Experimental data taken from ChEMBL document CHEMBL4715813, “Allicin-inspired pyridyl disulfides as antimicrobial agents for multidrug-resistant Staphylococcus aureus” (Eur J Med Chem, 2018).
Values after ≈ are worked out from the molar mass of the structure shown.

Legend:
[1] = test system: Staphylococcus aureus; assay: Antibacterial activity against linezolid-resistant Staphylococcus aureus assessed as bacterial growth inhibition incubated for 20 hrs by broth dilution method; type: functional
In short: (§1)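 Broth microdilution: 0.5 McFarland suspension from an overnight culture, diluted 1:100 in cation-adjusted Mueller Hinton broth (CAMHB), given serial dilutions of test agent for 20 h at 37 °C. MIC is the lowest concentration with no visible growth.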

[2] = test system: Staphylococcus aureus; assay: Antibacterial activity against methicillin-susceptible Staphylococcus aureus ATCC 25923 in presence of 10% v/v serum; type: functional
[3] = test system: Staphylococcus aureus; assay: Ratio of MBC to MIC against linezolid-resistant Staphylococcus aureus; type: functional
In short: (§2)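 For MBC, 5 μL from each well was spotted on agar and incubated overnight; MBC is the lowest concentration with no visible growth. Ratio taken as MBC over MIC.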

[4] = test system: Staphylococcus aureus; assay: Antibacterial activity against vancomycin-resistant Staphylococcus aureus HIP11714 assessed as zone of inhibition by disc diffusion method; type: functional
[5] = test system: Enterococcus faecium; assay: Antibacterial activity against vancomycin-resistant Enterococcus faecium ATCC 700221 assessed as zone of inhibition by disc diffusion method; type: functional
[6] = test system: Staphylococcus aureus; assay: Antibacterial activity against vancomycin-intermediate resistant Staphylococcus aureus Mu50 ATCC 700699 assessed as bacterial growth inhibition incubated for 20 hrs by broth dilution method; type: functional; in short: as §1
[7] = test system: Staphylococcus aureus; assay: Antibacterial activity against methicillin-susceptible Staphylococcus aureus ATCC 25923 assessed as bacterial growth inhibition incubated for 20 hrs by broth dilution method; type: functional; in short: as §1
[8] = test system: Staphylococcus aureus; assay: Antibacterial activity against methicillin-susceptible Staphylococcus aureus ATCC 25923 assessed as zone of inhibition by disc diffusion method; type: functional
[9] = test system: Staphylococcus aureus; assay: Bactericidal activity against linezolid-resistant Staphylococcus aureus assessed as bacterial killing incubated for over night
[10] = test system: Staphylococcus epidermidis; assay: Antibacterial activity against Staphylococcus epidermidis ATCC 14990 assessed as zone of inhibition by disc diffusion method; type: functional
[11] = test system: Staphylococcus aureus; assay: Antibacterial activity against vancomycin-resistant Staphylococcus aureus HIP11714 assessed as inhibition of bacterial growth incubated for 20 hrs by broth microdilution method; type: functional; details: HIP11714, 20 h; in short: as §1
[12] = test system: Staphylococcus aureus; assay: Bactericidal activity against vancomycin-intermediate resistant Staphylococcus aureus Mu50 ATCC 700699 assessed as bacterial killing incubated for over night; type: functional; in short: as §2
[13] = test system: Staphylococcus aureus; assay: Antibacterial activity against hospital acquired methicillin-resistant Staphylococcus aureus ATCC 43300 assessed as zone of inhibition by disc diffusion method; type: functional
[14] = test system: Staphylococcus aureus; assay: Antibacterial activity against methicillin-susceptible Staphylococcus aureus ATCC 25923 in presence of 0.05% v/v albumin; type: functional
[15] = test system: Staphylococcus aureus; assay: Antibacterial activity against methicillin-resistant Staphylococcus aureus ATCC 43300 assessed as bacterial growth inhibition incubated for 20 hrs by broth dilution method; type: functional; in short: as §1
[16] = test system: Staphylococcus aureus; assay: Antibacterial activity against vancomycin-intermediate Staphylococcus aureus clinical isolate 12 assessed as bacterial growth inhibition after 20 hrs by broth microdilution assay; type: functional; in short: as §1
[17] = test system: Bacillus anthracis; assay: Antibacterial activity against Bacillus anthracis Sterne 34F2 assessed as zone of inhibition by disc diffusion method; type: functional
[18] = test system: Staphylococcus aureus; assay: Antibacterial activity against community acquired methicillin-resistant Staphylococcus aureus BAA 1747 assessed as zone of inhibition by disc diffusion method; type: functional
[19] = test system: Staphylococcus aureus; assay: Antibacterial activity against methicillin-susceptible Staphylococcus aureus ATCC 25923 in presence of glutathione; type: functional
In short: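 Broth microdilution MIC: a 0.5 McFarland suspension from overnight culture was diluted 1:100 in cation-adjusted Mueller Hinton broth supplemented with glutathione 100 μM. It was exposed to serial dilutions for 20 h at 37 °C. MIC was taken as the lowest concentration with no visible growth.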

[20] = test system: Staphylococcus aureus; assay: Antibacterial activity against vancomycin-intermediate resistant Staphylococcus aureus Mu50 ATCC 700699 assessed as zone of inhibition by disc diffusion method; type: functional
[21] = test system: Staphylococcus aureus; assay: Ratio of MBC to MIC against heterogeneous vancomycin-intermediate Staphylococcus aureus Mu3 ATCC 700698; type: functional; in short: as §2
[22] = test system: Staphylococcus aureus; assay: Bactericidal activity against methicillin-resistant Staphylococcus aureus ATCC 43300 assessed as bacterial killing incubated for over night; type: functional; in short: as §2
[23] = test system: Staphylococcus aureus; assay: Ratio of MBC to MIC against methicillin-susceptible Staphylococcus aureus ATCC 25923; type: functional; in short: as §2
[24] = test system: Staphylococcus aureus; assay: Antibacterial activity against heterogeneous vancomycin-intermediate Staphylococcus aureus Mu3 ATCC 700698 assessed as bacterial growth inhibition incubated for 20 hrs by broth dilution method; type: functional; in short: as §1
[25] = test system: Staphylococcus aureus; assay: Bactericidal activity against methicillin-susceptible Staphylococcus aureus ATCC 25923 assessed as bacterial killing incubated for over night; type: functional
In short: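 5 μL from each well was spotted on agar and incubated overnight. MBC was taken as the lowest concentration with no visible growth.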

[26] = test system: Staphylococcus aureus; assay: Antibacterial activity against vancomycin-resistant Staphylococcus aureus clinical isolate 10 assessed as bacterial growth inhibition after 20 hrs by broth microdilution assay; type: functional; in short: as §1
[27] = test system: Staphylococcus aureus; assay: Ratio of MBC to MIC against methicillin-resistant Staphylococcus aureus ATCC 43300; type: functional; in short: as §2
[28] = test system: Staphylococcus aureus; assay: Antibacterial activity against methicillin-susceptible Staphylococcus aureus ATCC 25923 in presence of 5% v/v serum; type: functional
[29] = test system: Staphylococcus aureus; assay: Ratio of MBC to MIC against vancomycin-intermediate resistant Staphylococcus aureus Mu50 ATCC 700699; type: functional; in short: as §2
[30] = test system: Staphylococcus aureus; assay: Antibacterial activity against heterogeneous vancomycin-intermediate resistant Staphylococcus aureus Mu3 ATCC 700698 assessed as zone of inhibition by disc diffusion method; type: functional
[31] = test system: Enterococcus faecalis; assay: Antibacterial activity against vancomycin-susceptible Enterococcus faecalis ATCC 29212 assessed as zone of inhibition by disc diffusion method; type: functional
[32] = test system: Staphylococcus aureus; assay: Bactericidal activity against heterogeneous vancomycin-intermediate Staphylococcus aureus Mu3 ATCC 700698 assessed as bacterial killing incubated for over night; type: functional; in short: as §2
[33] = test system: Klebsiella pneumoniae; assay: Antibacterial activity against multidrug-resistant Klebsiella pneumoniae ATCC 700603 assessed as zone of inhibition by disc diffusion method; type: functional
[34] = test system: Staphylococcus aureus; assay: Ration of MBC to MIC against Vancomycin-resistant Staphylococcus aureus HIP11714; type: functional; in short: as §2
[35] = test system: Pseudomonas aeruginosa; assay: Antibacterial activity against Pseudomonas aeruginosa ATCC 15422 assessed as zone of inhibition by disc diffusion method; type: functional
[36] = test system: Acinetobacter baumannii; assay: Antibacterial activity against Acinetobacter baumannii ATCC 19606 assessed as zone of inhibition by disc diffusion method; type: functional
[37] = test system: Enterobacter cloacae; assay: Antibacterial activity against Enterobacter cloacae ATCC 23355 assessed as zone of inhibition by disc diffusion method; type: functional
[38] = test system: Escherichia coli; assay: Antibacterial activity against beta-lactam resistant Escherichia coli BAA 2326 assessed as zone of inhibition by disc diffusion method; type: functional
[39] = test system: Staphylococcus aureus; assay: Bactericidal activity against Vancomycin-resistant Staphylococcus aureus HIP11714 assessed as bacterial killing incubated for over night; type: functional; in short: as §2
[40] = test system: Acinetobacter baumannii; assay: Antibacterial activity against multidrug-resistant Acinetobacter baumannii BAA 1605 assessed as zone of inhibition by disc diffusion method; type: functional

In the case of CN[C@H](CC(C)C)C(=O)N[C@H]1C(=O)N[C@@H](CC(N)=O)C(=O)N[C@H]2C(=O)N[C@H]3C(=O)N[C@H](C(=O)N[C@H](C(=O)O)c4cc(O)cc(O)c4-c4cc3ccc4O)[C@H](O)c3ccc(c(Cl)c3)Oc3cc2cc(c3O[C@@H]2O[C@H](CO)[C@@H](O)[C@H](O)[C@H]2O[C@H]2C[C@](C)(N)[C@H](O)[C@H](C)O2)Oc2ccc(cc2Cl)[C@H]1O [VANCOMYCIN], the MIC [1] is reported as 0.78 µM (≈ 1.13 µg/mL), the MIC [2] is reported as 0.78 µM and the Ratio [3] is reported as 2. For the same compound, the “diameter of the inhibition zone (DIZ)” value [4] was 11 mm, the “diameter of the inhibition zone (DIZ)” value [5] was 0 mm and the MIC [6] was 3.13 µM (≈ 4.54 µg/mL). The MIC [7] was 0.78 µM (≈ 1.13 µg/mL), the “diameter of the inhibition zone (DIZ)” value [8] was 22 mm and the MBC [9] was 1.56 µM (≈ 2.26 µg/mL). For the same compound, the “diameter of the inhibition zone (DIZ)” value [10] was 24 mm, the MIC [11] was over 50 µM and the MBC [12] was 3.13 µM (≈ 4.54 µg/mL). For the same compound, the “diameter of the inhibition zone (DIZ)” value [13] was 21 mm, the MIC [14] was 0.78 µM and the MIC [15] was 0.39 µM (≈ 0.565 µg/mL). For the same compound, the MIC50 [16] was 3.13 µM (≈ 4.54 µg/mL), the MIC90 [16] was 3.13 µM (≈ 4.54 µg/mL) and the “diameter of the inhibition zone (DIZ)” value [17] was 26 mm. For the same compound, the “diameter of the inhibition zone (DIZ)” value [18] was 20 mm, the MIC [19] was 0.78 µM and the “diameter of the inhibition zone (DIZ)” value [20] was 20 mm. For the same compound, the Ratio [21] was 1, the MBC [22] was 0.78 µM (≈ 1.13 µg/mL) and the Ratio [23] was 2. The MIC [24] was 0.78 µM (≈ 1.13 µg/mL), the MBC [25] was 1.56 µM (≈ 2.26 µg/mL) and the MIC50 [26] was over 50 µM. For the same compound, the MIC90 [26] was over 50 µM, the Ratio [27] was 2 and the MIC [28] was 0.78 µM. The Ratio [29] was 1, the “diameter of the inhibition zone (DIZ)” value [30] was 20 mm and the “diameter of the inhibition zone (DIZ)” value [31] was 21 mm. It also gave an MBC [32] of 0.78 µM (≈ 1.13 µg/mL).

In the case of CCCCCCCSSc1ccccn1, the MIC [1] is reported as 25 µM (≈ 6.04 µg/mL), the MIC [2] is reported as 25 µM and the “diameter of the inhibition zone (DIZ)” value [33] is reported as 0 mm. The “diameter of the inhibition zone (DIZ)” value [5] was 10 mm, the MIC [6] was 3.13 µM (≈ 0.756 µg/mL) and the MIC [7] was 12.5 µM (≈ 3.02 µg/mL). For the same compound, the “diameter of the inhibition zone (DIZ)” value [8] was over 50 mm, the Ratio [34] was over 8 and the “diameter of the inhibition zone (DIZ)” value [35] was 0 mm. For the same compound, the “diameter of the inhibition zone (DIZ)” value [36] was 0 mm, the “diameter of the inhibition zone (DIZ)” value [10] was over 50 mm and the MIC [11] was 6.25 µM (≈ 1.51 µg/mL). For the same compound, the “diameter of the inhibition zone (DIZ)” value [37] was 0 mm, the MBC [12] was 25 µM (≈ 6.04 µg/mL) and the “diameter of the inhibition zone (DIZ)” value [13] was 46 mm. The “diameter of the inhibition zone (DIZ)” value [38] was 0 mm, the MIC [14] was 12.5 µM and the MIC [15] was 6.25 µM (≈ 1.51 µg/mL). The MIC50 [16] was 12.5 µM (≈ 3.02 µg/mL), the MIC90 [16] was 12.5 µM (≈ 3.02 µg/mL) and the “diameter of the inhibition zone (DIZ)” value [17] was 50 mm. It also gave an MIC [19] of 50 µM, a Ratio [21] of over 4 and an MBC [39] of over 50 µM. For the same compound, the “diameter of the inhibition zone (DIZ)” value [40] was 0 mm, the MBC [22] was over 50 µM and the Ratio [23] was over 4. It also gave an MIC [24] of 12.5 µM (≈ 3.02 µg/mL), an MBC [25] of over 50 µM and an MIC50 [26] of 6.25 µM (≈ 1.51 µg/mL). The MIC90 [26] was 12.5 µM (≈ 3.02 µg/mL), the Ratio [27] was over 8 and the MIC [28] was 25 µM. The Ratio [29] was 8, the “diameter of the inhibition zone (DIZ)” value [31] was 10 mm and the MBC [32] was over 50 µM.
